Broadly, the GI50 is the concentration that inhibits growth by half. A lower GI50 goes with more potent growth inhibition. For orientation: CC50 means the concentration that lowers cell viability or growth by half. Higher therefore signals lower toxicity to the cells. As usually defined, the inhibition is the percentage by which the read-out fell short of the control. Read a high inhibition as a response far below the control.

One series concerns K562. The series can be described thus: Antiproliferative activity against human K562 cells after 48 hrs by MTT assay. The class given is functional. The following applies: K562, 48 h. The method, boiled down: (§1)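 Log-phase cells, harvested by trypsinization, seeded 24 h, then exposed to a range of compound concentrations for 48 h. Culture in RPMI 1640 with 4% FBS, penicillin/streptomycin, 37°C, 5% CO2. DMSO below 1% final; 5-Fu as positive control. Readout is MTT (0.5 mg/mL, 4 h), formazan dissolved in DMSO, absorbance at 570 nm. GI50 = 50% growth inhibition versus untreated cells; means ± SD of at least two independent experiments.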
For orientation: Formazan colour is commonly taken as a measure of viable cells.

A further series deals with AGS. The series can be described thus: Antiproliferative activity against human AGS cells after 48 hrs by MTT assay. The series is classed as functional. The method, boiled down: as §1
A short description of series [1]: Cytotoxicity against mouse HT22 cells after 48 hrs by MTT assay. The class given is cell-based, HT-22. The method, boiled down: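 MTT readout after 48 h exposure; CC50 is the 50% cytotoxic concentration, mean of three repeated experiments.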
Series [2] deals with SH-SY5Y. Kind of series: Antiproliferative activity against human SH-SY5Y cells after 48 hrs by MTT assay. The series is classed as functional. An outline of the steps:
as §1

A further series relates to Tubulin (Sus scrofa). The series can be described thus: Inhibition of pig brain tubulin polymerization at 10 uM by spectrophotometry relative to control.
The subject of series [3] is SH-SY5Y. Kind of series: Potency index, ratio of 5-Fu GI50 to test compound GI50 for human SH-SY5Y cells. The class given is functional.
Series [4] is described as follows: Selectivity ratio of GI50 for human AGS cells to GI50 for human SH-SY5Y cells. The class given is functional.
Series [5] is described as follows: Selectivity index, ratio of GI50 for mouse HT22 cells to GI50 for human SH-SY5Y cells. The class given is toxicity. Conditions: HT22 cells and SH-SY5Y cells, read-out: RatioGI50.
Series [6] is described as follows: Selectivity ratio of GI50 for human K562 cells to GI50 for human SH-SY5Y cells. The series is classed as functional.

On to `COc1cc(Cn2cnc3c(Cl)nc(Cl)nc32)cc(OC)c1`, for which the values for the GI50 in the series with K562, in the series on AGS and in the series with SH-SY5Y [2] were 4.6 µM, 3.8 µM and 1.7 µM, respectively. The CC50 at 48 h in series [1] was greater than 100 µM. Also, the inhibition with Tubulin (Sus scrofa) is 13%.
As to `COc1ccc(Cn2cnc3c(N(C)c4ccc(OC)cc4)ncnc32)cc1`, the GI50 with K562 was greater than 100 µM; in the series on AGS, greater than 100 µM; in the series with SH-SY5Y [2], 27 µM.
For the compound `COc1cc(Cn2cnc3c(Cl)ncnc32)cc(OC)c1`, the concentration for 50% growth inhibition (GI50) with K562, in the series with AGS and in the series on SH-SY5Y [2] was greater than 100 µM in each case.
With `COc1ccc(N(C)c2nc(Cl)nc3c2ncn3Cc2cc(OC)c(OC)c(OC)c2)cc1`, the GI50 in the series on K562 amounted to 41 µM; with AGS, 85 µM; in the series on SH-SY5Y [2] it was 3 µM. The inhibition with Tubulin (Sus scrofa) came out at 12%.
For `COc1ccc(N(C)c2ncnc3c2ncn3Cc2cc(OC)cc(OC)c2)cc1`, the GI50 with K562 is 42 µM; in the series on AGS it was greater than 100 µM; in the series with SH-SY5Y [2], greater than 100 µM.
As to `COc1ccc(N(C)c2nc(Cl)nc3c2ncn3Cc2cc(OC)cc(OC)c2)cc1`, the GI50 was 42 µM in the series with K562, 69 µM in the series on AGS and greater than 100 µM in the series on SH-SY5Y [2].
Take `COc1ccc(N(C)c2ncnc3c2ncn3Cc2cc(OC)c(OC)c(OC)c2)cc1`: the RatioGI50 was 46 in the series with SH-SY5Y [3], greater than 230 in series [4] and greater than 230 in series [6]. In addition, the GI50 with K562 was greater than 100 µM; in the series on AGS it was greater than 100 µM; in the series with SH-SY5Y [2], 0.26 µM. Further, the CC50 at 48 h in [1] is 23 µM. Moreover, the selectivity ratio in series [5] is 88. Besides, the inhibition with Tubulin (Sus scrofa) was found to be 20%.
As to `COc1ccc(N(C)c2ncnc3[nH]cnc23)cc1`, the GI50 in the series with K562, in the series on AGS and in the series on SH-SY5Y [2] was greater than 100 µM each time.
As for `COc1cc(Cn2cnc3c(Cl)nc(Cl)nc32)cc(OC)c1OC`, the GI50 was 4.3 µM in the series with K562, 9.4 µM with AGS and 9.6 µM in the series on SH-SY5Y [2]. Also, the inhibition in the series on Tubulin (Sus scrofa) came to 13%.
Consider `COc1ccc(N(C)c2ncnc3c2ncn3Cc2ccc(OC)c(OC)c2)cc1`, for which the results for the RatioGI50 (with SH-SY5Y [3]; in series [4]; in series [6]) were 28, greater than 230 and greater than 230, respectively. For the same compound, the GI50 with K562 was greater than 100 µM; in the series with AGS it was greater than 100 µM; in the series with SH-SY5Y [2], 0.43 µM. In addition, in [1], the CC50 at 48 h is greater than 100 µM. In addition, in [5], the selectivity ratio is 230. The compound further had an inhibition with Tubulin (Sus scrofa) of 18%.
`O=c1[nH]cc(F)c(=O)[nH]1` [FLUOROURACIL]: the GI50 in the series on K562 came out at 19 µM; in the series on AGS, 25 µM; with SH-SY5Y [2] it was 12 µM.

These data come from ChEMBL document CHEMBL4130374, “Discovery of 9H-purins as potential tubulin polymerization inhibitors: Synthesis, biological evaluation and structure-activity relationships” (Eur J Med Chem, 2017).
